# Experimental data from ChEMBL document CHEMBL5661976 (Cancer Res, 2007).
# Calls of active or inactive are those of the source. No cut-off for these calls is given here.
# Columns and labels:
# [1] = tested on: NCI-H3255; test: cells; type: functional, cell-based; conditions: Homo sapiens, NCI-H3255, 72 h
# [2] = cells; type: functional, cell-based; conditions: Homo sapiens, NCI-H3255GR, 72 h
# [3] = tested on: HCC827; test: cells; type: functional, cell-based; conditions: Homo sapiens, HCC827, 72 h
# [4] = cells; type: functional, cell-based; conditions: Homo sapiens, NCI-H820, 72 h
# [5] = tested on: HCC4006; test: cells; type: functional, cell-based; conditions: Homo sapiens, HCC4006, 72 h
# [6] = tested on: PC-9; test: cells; type: functional, cell-based; conditions: Homo sapiens, PC-9, 72 h
# [7] = cells; type: functional, cell-based; conditions: Homo sapiens, NCI-H1781, 72 h
# [8] = tested on: BaF3; test: cells; type: functional, cell-based; conditions: Mus musculus, BaF3, 72 h
# [9] = tested on: BaF3; test: cells; type: functional, cell-based; conditions: Mus musculus, BaF3, 72 h; remark: listed apart in the source
# [10] = tested on: BaF3; test: cells; type: functional, cell-based; conditions: Mus musculus, BaF3, 72 h; remark: listed apart in the source
# [11] = tested on: BaF3; test: cells; type: functional, cell-based; conditions: Mus musculus, BaF3, 72 h; remark: listed apart in the source
# [12] = tested on: BaF3; test: cells; type: functional, cell-based; conditions: Mus musculus, BaF3, 72 h; remark: listed apart in the source
# [13] = tested on: BaF3; test: cells; type: functional, cell-based; conditions: Mus musculus, BaF3, 72 h; remark: listed apart in the source
# [14] = tested on: BaF3; test: cells; type: functional, cell-based; conditions: Mus musculus, BaF3, 72 h; remark: listed apart in the source
# [15] = tested on: BaF3; test: cells; type: functional, cell-based; conditions: Mus musculus, BaF3, 72 h; remark: listed apart in the source
# [16] = tested on: BaF3; test: cells; type: functional, cell-based; conditions: Mus musculus, BaF3, 72 h; remark: listed apart in the source
# [17] = tested on: BaF3; test: cells; type: functional, cell-based; conditions: Mus musculus, BaF3, 72 h; remark: listed apart in the source
# [18] = tested on: BaF3; test: cells; type: functional, cell-based; conditions: Mus musculus, BaF3, 72 h; remark: listed apart in the source
# [19] = tested on: BaF3; test: cells; type: functional, cell-based; conditions: Mus musculus, BaF3, 72 h; remark: listed apart in the source
# [20] = tested on: BaF3; test: cells; type: functional, cell-based; conditions: Mus musculus, BaF3, 72 h; remark: listed apart in the source
# [21] = tested on: BaF3; test: cells; type: functional, cell-based; conditions: Mus musculus, BaF3, 72 h; remark: listed apart in the source
# [22] = tested on: NCI-H3255GR; test: Induction of apoptosis in human NCI-H3255GR cells assessed as increase in cleavage of PARP at 1 micromol/L incubated for 72 hrs by Western blotting analysis; type: functional, cell-based; conditions: dose 1.0 µmol/L
# [23] = tested on: NCI-H3255; test: Induction of apoptosis in human NCI-H3255 cells assessed as increase in cleavage of PARP at 1 micromol/L incubated for 72 hrs by Western blotting analysis; type: functional, cell-based; conditions: dose 1.0 µmol/L
# [24] = biological target: Receptor tyrosine-protein kinase erbB-3 (Homo sapiens) (UniProt P21860); test: Inhibition of ERBB3 phosphorylation in human HCC827 cells expressing GFP at 1 to 10000 nmol/L incubated for 12 hrs by Western blotting analysis; type: cell-based; conditions: dose 1-10000 nmol/L
# [25] = tested on: NCI-H3255; test: cells; type: functional, cell-based; conditions: Homo sapiens, NCI-H3255, 72 h; remark: listed apart in the source
# [26] = tested on: NCI-H3255; test: cells; type: functional, cell-based; conditions: Homo sapiens, NCI-H3255, 72 h; remark: listed apart in the source
# [27] = tested on: NCI-H3255; test: cells; type: functional, cell-based; conditions: Homo sapiens, NCI-H3255, 72 h; remark: listed apart in the source
# [28] = tested on: NCI-H3255; test: cells; type: functional, cell-based; conditions: Homo sapiens, NCI-H3255, 72 h; remark: listed apart in the source
# [29] = tested on: HCC827; test: Antiproliferative activity against human HCC827 cells harboring EGFR Del E746_A750 mutant transfected with GFP assessed as inhibition of cell growth incubated for 72 hrs by MTS assay; type: functional, cell-based; conditions: HCC827, 72 h
# In short: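 MTS viable-cell assay (bioreduction to soluble formazan, spectrophotometric read) after 72 h drug exposure; cell numbers set empirically.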
# [30] = tested on: HCC827; test: cells; type: functional, cell-based; conditions: Homo sapiens, HCC827, 72 h; remark: listed apart in the source
# [31] = tested on: HCC827; test: cells; type: functional, cell-based; conditions: Homo sapiens, HCC827, 72 h; remark: listed apart in the source
# [32] = tested on: HCC827; test: cells; type: functional, cell-based; conditions: Homo sapiens, HCC827, 72 h; remark: listed apart in the source
# [33] = tested on: HCC827; test: cells; type: functional, cell-based; conditions: Homo sapiens, HCC827, 72 h; remark: listed apart in the source
# [34] = tested on: HCC827; test: cells; type: functional, cell-based; conditions: Homo sapiens, HCC827, 72 h; remark: listed apart in the source
# [35] = tested on: HCC827; test: Antitumor activity against human HCC827 cells expressing GFP xenografted in nude mouse assessed as inhibition of tumor growth at 10 mg/kg/day, po and measured thrice weekly; type: functional, organism-based
# In short: (§1)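 Nu/nu mice under 2% isoflurane/oxygen inoculated s.c. in lower-right flank with 5 × 10^6 HCC827-GFP or HCC827-Del/T790M cells in 0.2 mL PBS; randomized at mean tumor 400 to 500 mm3. Daily oral gavage 10 mg/kg/d; caliper volume = length × width² × 0.52; body weight monitored daily; ended when control tumors reached 2000 mm3.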
# [36] = tested on: HCC827; test: Antitumor activity against human HCC827 cells expressing EGFR Del/T790M mutant xenografted in nude mouse assessed as inhibition of tumor growth at 10 mg/kg/day, po administered for 95 days and measured thrice weekly; type: functional, organism-based; conditions: time 95.0 day
# In short: as §1
# [37] = tested on: NIH3T3; test: Inhibition of ERBB2 Ins774YVMA mutant (unknown origin) expressed in mouse NIH3T3 cells assessed as inhibition of ERBB2 phosphorylation at 100 to 10000 nmol/L incubated for 6 hrs by Western blotting analysis; type: cell-based; conditions: dose 100-10000 nmol/L
# [38] = tested on: NIH3T3; conditions: Mus musculus, dose 1-10000 nmol/L, time 6.25 hrs
# [39] = tested on: NIH3T3; conditions: Mus musculus, dose 1-10000 nmol/L, time 6.25 hrs; remark: listed apart in the source
# [40] = tested on: NIH3T3; conditions: Mus musculus, dose 1-10000 nmol/L, time 6.25 hrs; remark: listed apart in the source
# [41] = tested on: HCC827; conditions: Homo sapiens, dose 1-10000 nmol/L, time 12.0 hrs
# Chain of Receptor tyrosine-protein kinase erbB-3 (Homo sapiens) (P21860 whole entry): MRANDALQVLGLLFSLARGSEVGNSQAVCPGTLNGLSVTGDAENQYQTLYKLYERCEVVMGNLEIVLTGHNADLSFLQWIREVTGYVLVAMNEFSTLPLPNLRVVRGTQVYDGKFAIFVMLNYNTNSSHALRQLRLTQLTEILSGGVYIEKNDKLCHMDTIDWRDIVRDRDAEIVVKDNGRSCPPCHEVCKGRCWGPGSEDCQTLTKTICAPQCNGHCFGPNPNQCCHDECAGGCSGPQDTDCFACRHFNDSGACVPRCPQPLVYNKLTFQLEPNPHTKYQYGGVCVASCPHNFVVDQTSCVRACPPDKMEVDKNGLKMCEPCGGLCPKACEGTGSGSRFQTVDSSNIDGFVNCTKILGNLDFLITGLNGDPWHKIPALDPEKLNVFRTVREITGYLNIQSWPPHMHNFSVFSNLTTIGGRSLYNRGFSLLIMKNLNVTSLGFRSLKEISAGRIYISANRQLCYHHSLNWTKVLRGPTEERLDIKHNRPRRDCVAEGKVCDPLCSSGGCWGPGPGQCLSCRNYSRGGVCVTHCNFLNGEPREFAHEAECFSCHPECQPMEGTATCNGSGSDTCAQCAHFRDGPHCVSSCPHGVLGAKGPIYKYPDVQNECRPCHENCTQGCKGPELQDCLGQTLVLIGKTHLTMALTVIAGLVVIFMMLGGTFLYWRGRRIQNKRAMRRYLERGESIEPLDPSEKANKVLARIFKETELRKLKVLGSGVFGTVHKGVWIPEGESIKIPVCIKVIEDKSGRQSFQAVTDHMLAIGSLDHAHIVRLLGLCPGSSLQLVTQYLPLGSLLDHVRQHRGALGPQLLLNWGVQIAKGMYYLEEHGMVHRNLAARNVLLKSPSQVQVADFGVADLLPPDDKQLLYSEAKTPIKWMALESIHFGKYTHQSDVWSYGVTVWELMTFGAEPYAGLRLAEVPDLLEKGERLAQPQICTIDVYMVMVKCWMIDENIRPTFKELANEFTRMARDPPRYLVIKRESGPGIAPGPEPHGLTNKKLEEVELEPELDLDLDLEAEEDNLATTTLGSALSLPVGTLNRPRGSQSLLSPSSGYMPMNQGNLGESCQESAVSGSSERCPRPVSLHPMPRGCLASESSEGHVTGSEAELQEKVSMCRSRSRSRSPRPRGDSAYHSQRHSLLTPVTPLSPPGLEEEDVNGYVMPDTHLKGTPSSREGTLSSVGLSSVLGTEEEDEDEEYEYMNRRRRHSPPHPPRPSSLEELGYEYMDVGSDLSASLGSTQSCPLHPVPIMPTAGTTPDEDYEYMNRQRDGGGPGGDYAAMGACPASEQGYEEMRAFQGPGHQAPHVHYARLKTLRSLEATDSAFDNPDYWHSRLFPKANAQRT
structure (smiles),measurement,setting,value
COc1cc2ncnc(Nc3ccc(F)c(Cl)c3)c2cc1NC(=O)/C=C/CN1CCCCC1 [DACOMITINIB ANHYDROUS],IC50,[1],7 nM
same,IC50,[2],119 nM
same,IC50,[3],2 nM
same,IC50,[4],930 nM
same,IC50,[5],4 nM
same,IC50,[6],2 nM
same,IC50,[7],275 nM
same,IC50,[8],< 1 nM
same,IC50,[9],2 nM
same,IC50,[10],1.6 nM
same,IC50,[11],1.9 nM
same,IC50,[12],1.4 nM
same,IC50,[13],2.6 nM
same,IC50,[14],230 nM
same,IC50,[15],1.2 nM
same,IC50,[16],140 nM
same,IC50,[17],330 nM
same,IC50,[18],240 nM
same,IC50,[19],160 nM
same,IC50,[20],270 nM
same,IC50,[21],300 nM
same,Activity,[22],Active
same,Activity,[23],Active
same,inhibition,[24],Active
same,IC50,[25],7 nM
same,IC50,[26],137 nM
same,IC50,[27],1620 nM
same,IC50,[28],1570 nM
same,IC50,[29],2 nM
same,IC50,[30],3 nM
same,IC50,[31],14 nM
same,IC50,[32],61 nM
same,IC50,[33],2 nM
same,IC50,[34],83 nM
same,Activity,[35],Active
same,Activity,[36],Active
same,inhibition,[37],Active
same,inhibition,[38],Active
same,inhibition,[39],Active
same,inhibition,[40],Active
same,inhibition,[41],Active
